pKd: −log10 of the molar value. “Also recorded” adds a separate entry of the source. Values belong to the compound of their own block, whether it stands above or below them. Ends that are not written are not given here.
Key:
WT mouse RyR2 = assay: TAA block of ryanodine-modified WT RyR2, single channel; type: biochemical; settings: 60 mV; for rate of dissociation (koff), difference TBA vs TPeA: 200 µM TBA or 100 µM TPeA, 1 µM ryanodine-modified; for level of block: ryanodine-modified WT, 100 µM TPeA (200 µM TBA)
In short: (§1)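 Ryanodine-modified single channels were used: purified HEK293-expressed mouse RyR2 (WT or mutant) in PE bilayers, symmetrical KCl/HEPES pH 7.2, room temperature. TAA was added to […], with the holding potential at 60 mV. Data were filtered at 5 kHz and sampled at 20 kHz. Open and blocked lifetimes came from 50% threshold analysis of ≥2 min records, and blocking parameters were derived from them. Mean ± SEM, unpaired t tests.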

[1] = target: recombinant WT mouse RyR2 (Mus musculus, UniProt E9Q401); assay: TAA block of EMD 41000-activated WT RyR2, single channel in planar bilayer; type: biochemical
K^+ channels = settings: quoted range, ref Faraldo-Gómez et al., 2007; cited from earlier work
KcsA = settings: cytosolic cavity of KcsA; ref Faraldo-Gómez et al., 2007; cited from earlier work
I4861A RyR2 [2] = target: T1, I4861A RyR2 (Mus musculus, UniProt E9Q401, I4860A/I4861A); assay: TPeA block of EMD 41000-activated I4861A RyR2; type: biochemical; settings: 60 mV
I4862A RyR2 [3] = target: T2, I4862A RyR2 (Mus musculus, UniProt E9Q401, I4861A); assay: TPeA block of EMD 41000-activated I4862A RyR2; type: biochemical; settings: 60 mV
I4861A RyR2 [4] = target: T1, I4861A RyR2; assay: TPeA block of ryanodine-modified I4861A RyR2; type: biochemical; settings: 100 µM TPeA, 60 mV
In short: as §1

F4870A RyR2 [5] = target: T3, F4870A RyR2 (Mus musculus, UniProt E9Q401, F4869A); assay: TPeA block of ryanodine-modified F4870A RyR2; type: biochemical; settings: 100 µM TPeA, 60 mV
In short: as §1

I4867A RyR2 [6] = target: T4, I4867A RyR2 (Mus musculus, UniProt E9Q401, I4866A); assay: TPeA block of ryanodine-modified I4867A RyR2; type: biochemical; settings: 100 µM TPeA, 60 mV
In short: as §1

L4865A RyR2 [7] = target: T5, L4865A RyR2 (Mus musculus, UniProt E9Q401, L4864A); assay: TPeA block of ryanodine-modified L4865A RyR2; type: biochemical; settings: 100 µM TPeA, 60 mV
In short: as §1

I4862A RyR2 [8] = target: T2, I4862A RyR2; assay: TPeA block of ryanodine-modified I4862A RyR2; type: biochemical; settings: 100 µM TPeA, 60 mV
In short: as §1

L4865A RyR2 [9] = target: T5, L4865A RyR2; assay: TPeA block of EMD 41000-activated L4865A RyR2; type: biochemical; settings: 60 mV
RyR2 = assay: ShBP block of RyR2 in symmetrical 610 mM KCl; type: biochemical; settings: for block at high K+ activity: preliminary, symmetrical 610 mM KCl plus up to 100 µM EMD 41000
[10] = target: WT recombinant ryanodine-modified RyR2 channels (Mus musculus, UniProt E9Q401); assay: biochemical
F4870A RyR2 [11] = target: T3, F4870A RyR2; assay: Ryanodine modification of F4870A RyR2; type: biochemical
In short: (§2)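 Mouse RyR2 (WT or TM10 alanine mutants) was expressed in HEK293 cells by Ca²⁺ phosphate transfection for 48 h, solubilized in CHAPS/phosphatidylcholine and purified on a 0–40% sucrose gradient. Single channels were incorporated into PE bilayers with the cytosolic side cis, in symmetrical KCl with 20 mM HEPES pH 7.2, at 22 ± 2°C. After 1 µM ryanodine, amplitudes were read at 60 mV. Mean ± SEM, n = 4–7, unpaired t test.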

I4862A RyR2 [12] = target: T2, I4862A RyR2; assay: Ryanodine modification of I4862A RyR2; type: biochemical
In short: as §2

I4861A RyR2 [13] = target: T1, I4861A RyR2; assay: Ryanodine modification of I4861A RyR2; type: biochemical
In short: as §2

L4865A RyR2 [14] = target: T5, L4865A RyR2; assay: Ryanodine modification of L4865A RyR2; type: biochemical
In short: as §2

I4867A RyR2 [15] = target: T4, I4867A RyR2; assay: Ryanodine modification of I4867A RyR2; type: biochemical
In short: as §2

[16] = 1 µM ryanodine, 60 mV, lower than WT

T2 sequence (E9Q401 whole entry I4861A): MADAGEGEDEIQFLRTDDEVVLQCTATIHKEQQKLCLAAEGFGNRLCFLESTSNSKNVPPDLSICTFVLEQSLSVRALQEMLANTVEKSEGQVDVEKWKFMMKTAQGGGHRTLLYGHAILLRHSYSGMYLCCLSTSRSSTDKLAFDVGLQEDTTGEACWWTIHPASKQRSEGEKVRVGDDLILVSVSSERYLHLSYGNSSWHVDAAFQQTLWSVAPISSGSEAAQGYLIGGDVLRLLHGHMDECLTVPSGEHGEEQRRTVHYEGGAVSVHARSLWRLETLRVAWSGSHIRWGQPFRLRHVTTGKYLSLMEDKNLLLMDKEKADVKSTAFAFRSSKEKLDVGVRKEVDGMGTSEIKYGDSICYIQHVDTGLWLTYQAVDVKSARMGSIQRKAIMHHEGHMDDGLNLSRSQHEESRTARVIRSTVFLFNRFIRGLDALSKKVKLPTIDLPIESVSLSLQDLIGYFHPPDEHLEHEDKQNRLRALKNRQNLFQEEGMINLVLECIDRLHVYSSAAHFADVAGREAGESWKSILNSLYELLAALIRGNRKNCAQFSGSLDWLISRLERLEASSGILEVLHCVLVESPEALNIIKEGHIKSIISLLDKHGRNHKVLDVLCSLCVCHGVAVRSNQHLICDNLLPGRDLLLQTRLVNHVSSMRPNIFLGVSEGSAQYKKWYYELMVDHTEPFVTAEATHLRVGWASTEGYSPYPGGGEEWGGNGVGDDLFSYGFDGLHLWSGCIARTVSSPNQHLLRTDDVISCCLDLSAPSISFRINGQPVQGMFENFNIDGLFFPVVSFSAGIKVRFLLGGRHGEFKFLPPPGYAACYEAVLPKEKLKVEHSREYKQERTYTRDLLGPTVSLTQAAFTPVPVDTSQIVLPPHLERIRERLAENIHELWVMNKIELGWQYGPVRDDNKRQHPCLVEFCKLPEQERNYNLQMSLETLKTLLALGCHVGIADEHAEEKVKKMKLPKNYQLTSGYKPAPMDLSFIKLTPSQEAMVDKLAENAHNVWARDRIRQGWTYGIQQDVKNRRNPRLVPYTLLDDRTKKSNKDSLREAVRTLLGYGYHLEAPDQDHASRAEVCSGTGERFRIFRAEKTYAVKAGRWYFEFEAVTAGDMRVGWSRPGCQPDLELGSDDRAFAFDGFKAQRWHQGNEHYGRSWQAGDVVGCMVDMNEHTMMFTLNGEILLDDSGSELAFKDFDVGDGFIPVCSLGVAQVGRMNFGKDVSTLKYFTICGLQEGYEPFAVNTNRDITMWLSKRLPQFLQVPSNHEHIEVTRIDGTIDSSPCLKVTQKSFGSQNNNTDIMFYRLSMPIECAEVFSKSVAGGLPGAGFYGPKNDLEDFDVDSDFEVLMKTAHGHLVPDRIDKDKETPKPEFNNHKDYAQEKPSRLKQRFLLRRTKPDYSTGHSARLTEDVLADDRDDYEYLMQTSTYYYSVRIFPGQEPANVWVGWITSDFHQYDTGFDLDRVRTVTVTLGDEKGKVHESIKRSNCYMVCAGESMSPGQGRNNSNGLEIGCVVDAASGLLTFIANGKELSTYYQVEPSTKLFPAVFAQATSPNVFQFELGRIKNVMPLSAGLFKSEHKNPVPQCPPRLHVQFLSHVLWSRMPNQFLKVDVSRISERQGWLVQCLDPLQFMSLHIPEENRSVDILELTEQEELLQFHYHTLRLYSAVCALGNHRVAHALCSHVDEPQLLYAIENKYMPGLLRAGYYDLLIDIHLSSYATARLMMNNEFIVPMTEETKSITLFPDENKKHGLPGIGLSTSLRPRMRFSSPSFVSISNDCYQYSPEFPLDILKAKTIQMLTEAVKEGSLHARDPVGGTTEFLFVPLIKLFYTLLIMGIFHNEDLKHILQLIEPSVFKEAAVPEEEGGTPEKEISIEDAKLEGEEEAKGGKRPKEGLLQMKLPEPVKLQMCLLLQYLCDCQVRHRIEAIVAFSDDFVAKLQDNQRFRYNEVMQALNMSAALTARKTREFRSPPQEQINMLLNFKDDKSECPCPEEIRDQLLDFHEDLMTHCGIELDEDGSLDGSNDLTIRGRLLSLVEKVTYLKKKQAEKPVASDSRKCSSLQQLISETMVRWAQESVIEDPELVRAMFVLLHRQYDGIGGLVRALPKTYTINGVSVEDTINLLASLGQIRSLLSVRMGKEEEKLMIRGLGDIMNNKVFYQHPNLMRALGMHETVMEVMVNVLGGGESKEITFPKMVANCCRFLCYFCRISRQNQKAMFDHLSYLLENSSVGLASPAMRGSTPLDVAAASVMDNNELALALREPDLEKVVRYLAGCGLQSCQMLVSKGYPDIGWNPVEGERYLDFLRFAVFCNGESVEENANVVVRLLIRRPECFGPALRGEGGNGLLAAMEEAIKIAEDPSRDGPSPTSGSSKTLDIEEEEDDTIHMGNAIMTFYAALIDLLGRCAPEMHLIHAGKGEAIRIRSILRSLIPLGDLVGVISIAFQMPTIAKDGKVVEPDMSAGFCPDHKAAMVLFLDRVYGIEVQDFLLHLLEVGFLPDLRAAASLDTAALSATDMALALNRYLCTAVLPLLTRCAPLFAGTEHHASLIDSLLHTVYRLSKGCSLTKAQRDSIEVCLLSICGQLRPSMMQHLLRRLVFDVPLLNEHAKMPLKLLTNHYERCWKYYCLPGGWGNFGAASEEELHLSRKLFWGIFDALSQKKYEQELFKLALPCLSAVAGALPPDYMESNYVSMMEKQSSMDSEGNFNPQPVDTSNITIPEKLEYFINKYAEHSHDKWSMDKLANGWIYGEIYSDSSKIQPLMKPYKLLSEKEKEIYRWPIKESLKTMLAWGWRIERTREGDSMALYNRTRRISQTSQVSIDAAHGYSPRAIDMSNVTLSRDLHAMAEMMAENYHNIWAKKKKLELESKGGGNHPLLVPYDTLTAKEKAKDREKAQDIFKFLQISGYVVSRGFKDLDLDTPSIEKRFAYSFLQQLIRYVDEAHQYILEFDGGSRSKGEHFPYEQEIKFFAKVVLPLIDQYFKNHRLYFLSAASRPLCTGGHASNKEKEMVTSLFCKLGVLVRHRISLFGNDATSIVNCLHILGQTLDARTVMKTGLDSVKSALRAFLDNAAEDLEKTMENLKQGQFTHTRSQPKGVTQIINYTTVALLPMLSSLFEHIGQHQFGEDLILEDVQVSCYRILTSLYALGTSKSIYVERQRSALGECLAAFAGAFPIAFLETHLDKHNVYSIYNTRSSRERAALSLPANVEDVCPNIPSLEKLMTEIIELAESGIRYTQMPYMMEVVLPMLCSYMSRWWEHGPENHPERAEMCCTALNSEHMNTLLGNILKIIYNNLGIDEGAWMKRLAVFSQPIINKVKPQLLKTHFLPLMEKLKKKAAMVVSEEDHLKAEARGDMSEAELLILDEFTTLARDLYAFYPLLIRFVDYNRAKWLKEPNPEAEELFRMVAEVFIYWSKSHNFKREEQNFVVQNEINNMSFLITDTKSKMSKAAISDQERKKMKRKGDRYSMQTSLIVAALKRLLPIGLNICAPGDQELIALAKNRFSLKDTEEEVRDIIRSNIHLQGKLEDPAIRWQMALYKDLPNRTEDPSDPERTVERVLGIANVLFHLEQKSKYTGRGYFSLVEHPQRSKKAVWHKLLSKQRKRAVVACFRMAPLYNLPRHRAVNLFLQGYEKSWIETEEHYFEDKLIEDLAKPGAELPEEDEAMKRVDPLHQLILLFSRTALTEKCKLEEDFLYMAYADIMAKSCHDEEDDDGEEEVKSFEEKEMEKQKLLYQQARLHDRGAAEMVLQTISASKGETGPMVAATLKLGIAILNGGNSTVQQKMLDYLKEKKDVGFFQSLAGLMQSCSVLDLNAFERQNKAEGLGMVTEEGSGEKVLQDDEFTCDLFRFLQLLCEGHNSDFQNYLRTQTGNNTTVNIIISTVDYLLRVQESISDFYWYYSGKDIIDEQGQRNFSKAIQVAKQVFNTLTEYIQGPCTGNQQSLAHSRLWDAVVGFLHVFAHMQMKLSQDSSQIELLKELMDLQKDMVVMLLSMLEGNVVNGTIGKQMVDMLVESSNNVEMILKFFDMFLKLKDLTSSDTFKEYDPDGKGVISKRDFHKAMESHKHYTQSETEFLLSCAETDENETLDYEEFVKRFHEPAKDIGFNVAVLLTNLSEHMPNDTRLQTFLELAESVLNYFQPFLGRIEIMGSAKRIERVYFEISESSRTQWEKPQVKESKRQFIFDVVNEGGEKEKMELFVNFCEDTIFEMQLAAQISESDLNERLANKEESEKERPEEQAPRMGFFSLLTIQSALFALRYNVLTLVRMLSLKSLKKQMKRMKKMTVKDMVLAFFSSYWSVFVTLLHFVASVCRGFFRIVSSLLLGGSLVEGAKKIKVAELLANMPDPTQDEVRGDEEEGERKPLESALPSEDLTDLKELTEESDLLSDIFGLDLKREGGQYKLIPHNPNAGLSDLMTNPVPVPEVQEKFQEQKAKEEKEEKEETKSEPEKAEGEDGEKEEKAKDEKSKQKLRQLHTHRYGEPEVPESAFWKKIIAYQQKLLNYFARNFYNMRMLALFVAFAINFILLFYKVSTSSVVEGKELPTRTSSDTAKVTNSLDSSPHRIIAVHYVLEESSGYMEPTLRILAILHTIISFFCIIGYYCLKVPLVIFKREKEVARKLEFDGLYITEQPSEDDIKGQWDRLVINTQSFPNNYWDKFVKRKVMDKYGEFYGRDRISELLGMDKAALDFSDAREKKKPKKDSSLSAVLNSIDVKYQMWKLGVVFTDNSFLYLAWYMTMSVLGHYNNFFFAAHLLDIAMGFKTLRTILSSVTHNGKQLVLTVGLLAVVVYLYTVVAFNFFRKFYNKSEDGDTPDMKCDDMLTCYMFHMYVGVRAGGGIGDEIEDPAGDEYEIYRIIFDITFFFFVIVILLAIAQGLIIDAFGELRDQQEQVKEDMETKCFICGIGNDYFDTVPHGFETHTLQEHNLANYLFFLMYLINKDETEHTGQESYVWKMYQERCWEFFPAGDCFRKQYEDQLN
recombinant WT mouse RyR2, sequence (E9Q401 whole entry): as the sequence (E9Q401 whole entry I4861A) above, with A4861I counted along it
T3 sequence (E9Q401 whole entry F4869A): as the sequence (E9Q401 whole entry I4861A) above, with A4861I, F4869A counted along it
T5 sequence (E9Q401 whole entry L4864A): as the sequence (E9Q401 whole entry I4861A) above, with A4861I, L4864A counted along it
T4 sequence (E9Q401 whole entry I4866A): as the sequence (E9Q401 whole entry I4861A) above, with A4861I, I4866A counted along it
T1 sequence (E9Q401 whole entry I4860A/I4861A): as the sequence (E9Q401 whole entry I4861A) above, with I4860A counted along it

Compound: CCCC[N+](CCCC)(CCCC)CCCC [TBA, tetrabutylammonium]
- rate of dissociation (koff), difference TBA vs TPeA (WT mouse RyR2): very marked difference in the rates of dissociation of TBA and TPeA is retained
- level of block (WT mouse RyR2): completely occlude the RyR2 pore
- pKd [1]: 3.75
- koff [1]: 412 s⁻¹
- koff (K^+ channels): 10 to 200 s⁻¹
- pore occlusion (KcsA): fully occludes the pore of the channel

- pKd [1]: 5.59
- fold increase in affinity between TBA and THexA ([1]; EMD 41000-activated, 610 mM K+, 60 mV, THexA relative to TBA): 69.5 -fold
- fold decrease in koff between TPeA and THexA ([1]; EMD 41000-activated, 610 mM K+, 60 mV, THexA relative to TPeA): 1.7 -fold
Compound: CCCCCC[N+](CCCCCC)(CCCCCC)CCCCCC [THexA, tetrahexylammonium]

- probability of block (1 − Po) vs WT (I4861A RyR2 [2]; 100 µM TPeA): reduced significantly
- rate of association (kon) vs WT (I4861A RyR2 [2]; 100 µM TPeA): unaffected
- affinity (Kd) vs WT (I4861A RyR2 [2]; 100 µM TPeA, in words): significant decreases in TPeA affinity
- probability of block (1 − Po) vs WT (I4862A RyR2 [3]; 100 µM TPeA): reduced significantly
- rate of association (kon) vs WT (I4862A RyR2 [3]; 100 µM TPeA): unaffected
- affinity (Kd) vs WT (I4862A RyR2 [3]; 100 µM TPeA, in words): significant decreases in TPeA affinity
- koff vs WT (I4861A RyR2 [4]): significant increase in koff
- kon vs WT (I4861A RyR2 [4]): reduced significantly
- affinity (Kd) vs WT (I4861A RyR2 [4]; in words): significant reduction in TPeA affinity
- koff vs WT (F4870A RyR2 [5]): significant increase in koff
- kon vs WT (F4870A RyR2 [5]): reduced significantly
- affinity (Kd) vs WT (F4870A RyR2 [5]; in words): significant reduction in TPeA affinity
- koff vs WT (I4867A RyR2 [6]): significant increase in koff
- kon vs WT (I4867A RyR2 [6]): reduced significantly
- affinity (Kd) vs WT (I4867A RyR2 [6]; in words): significant reduction in TPeA affinity
- koff vs WT (L4865A RyR2 [7]): significant increase in koff
- kon vs WT (L4865A RyR2 [7]): unaffected
- affinity (Kd) vs WT (L4865A RyR2 [7]; in words): significant reduction in TPeA affinity
- koff vs WT (I4862A RyR2 [8]): significant increase in koff
- kon vs WT (I4862A RyR2 [8]): unaffected
- affinity (Kd) vs WT (I4862A RyR2 [8]; in words): significant reduction in TPeA affinity
- fold decrease in koff between TBA and TPeA ([1]; EMD 41000-activated, 610 mM K+, 60 mV, TPeA relative to TBA): 22 -fold
- rate of association (kon) vs WT (L4865A RyR2 [9]; 100 µM TPeA): unaffected
Compound: CCCCC[N+](CCCCC)(CCCCC)CCCCC [TPeA, tetrapentylammonium]
- rate of dissociation (koff) vs WT (I4861A RyR2 [2]; 100 µM TPeA): significantly increased rates of TPeA dissociation
- residual current vs WT (I4861A RyR2 [2]; 100 µM TPeA): slightly lower than the equivalent current in the WT RyR2
- amplitude of full open state in presence of TPeA vs WT (I4861A RyR2 [2]): indistinguishable from that of the WT channel
- rate of dissociation (koff) vs WT (I4862A RyR2 [3]; 100 µM TPeA): significantly increased rates of TPeA dissociation, with the most dramatic effect seen in I4862A
- residual current vs WT (I4862A RyR2 [3]; 100 µM TPeA): indistinguishable from that of the WT channel
- amplitude of full open state in presence of TPeA vs WT (I4862A RyR2 [3]): indistinguishable from that of the WT channel
- level of block (I4861A RyR2 [4]): to a level indistinguishable from the closed state
- magnitude / probability of block (1 − Po) vs WT (I4861A RyR2 [4]): lower than that seen in the WT RyR channel
- level of block (F4870A RyR2 [5]): to a level indistinguishable from the closed state
- magnitude / probability of block (1 − Po) vs WT (F4870A RyR2 [5]): lower than that seen in the WT RyR channel
- level of block (I4867A RyR2 [6]): to a level indistinguishable from the closed state
- magnitude / probability of block (1 − Po) vs WT (I4867A RyR2 [6]): lower than that seen in the WT RyR channel
- level of block (L4865A RyR2 [7]): to a level indistinguishable from the closed state
- magnitude / probability of block (1 − Po) vs WT (L4865A RyR2 [7]): lower than that seen in the WT RyR channel
- rate of dissociation (koff), difference TBA vs TPeA (WT mouse RyR2): very marked difference in the rates of dissociation of TBA and TPeA is retained
- level of block (WT mouse RyR2): to a level indistinguishable from the closed state; also recorded: completely occlude the RyR2 pore
- level of block (I4862A RyR2 [8]): to a level indistinguishable from the closed state
- magnitude / probability of block (1 − Po) vs WT (I4862A RyR2 [8]): lower than that seen in the WT RyR channel
- rate of dissociation (koff) vs WT (L4865A RyR2 [9]; 100 µM TPeA): significantly increased rates of TPeA dissociation
- residual current vs WT (L4865A RyR2 [9]; 100 µM TPeA): indistinguishable from that of the WT channel
- amplitude of full open state in presence of TPeA vs WT (L4865A RyR2 [9]): indistinguishable from that of the WT channel

Compound: MAAVAGLYGLGEDRQHRKKQ [ShBP]
- reduction in Po (RyR2; 20 µM ShBP cytosolic, ryanodine-modified, symmetrical 610 mM KCl): no significant reduction in Po
- block at high K+ activity (RyR2): ineffective

Compound: MAAVVGLYGLGEDRQHRKKQ [MHBPII]
- block at high K+ activity (RyR2): ineffective

Compound: MAQVQGLYGLGEDRQHRKKQ-NH2 [LHBP]
- pKd [10]: 4.18

Compound: MAVVAGLYGLGEDRQHRKKQ-NH2 [MHBPI]
- pKd [10]: 4.56

Compound: ryanodine
- reduction in conductance of ryanodine-modified state vs WT modified channel (F4870A RyR2 [11]; [16]): ~10%
- Po and unitary conductance on ryanodine modification (F4870A RyR2 [11]; ryanodine): characteristic increase in Po and reduction in unitary conductance
- amplitude of ryanodine-modified open state vs WT modified channel (I4862A RyR2 [12]; 1 µM ryanodine, 60 mV): not significantly different from that of the WT channel
- Po and unitary conductance on ryanodine modification (I4862A RyR2 [12]; ryanodine): characteristic increase in Po and reduction in unitary conductance
- amplitude of ryanodine-modified open state vs WT modified channel (I4861A RyR2 [13]; 1 µM ryanodine, 60 mV): not significantly different from that of the WT channel
- Po and unitary conductance on ryanodine modification (I4861A RyR2 [13]; ryanodine): characteristic increase in Po and reduction in unitary conductance
- reduction in conductance of ryanodine-modified state vs WT modified channel (L4865A RyR2 [14]; [16]): ~10%
- Po and unitary conductance on ryanodine modification (L4865A RyR2 [14]; ryanodine): characteristic increase in Po and reduction in unitary conductance
- reduction in conductance of ryanodine-modified state vs WT modified channel (I4867A RyR2 [15]; [16]): ~10%
- Po and unitary conductance on ryanodine modification (I4867A RyR2 [15]; ryanodine): characteristic increase in Po and reduction in unitary conductance
